The text below walks through data of ChEMBL document CHEMBL1139495, “Retro hydrazino-azapeptoids as peptidomimetics of proteasome inhibitors” (J Med Chem, 2005).

Where a SMILES comes first, the peptide text is derived from it. [ ]: non-standard residue; d: D form. Nle = CCCC[C@H](N)C(=O)O

One test relates to Mel-A (Mus musculus). The test is described as follows: Inhibitory concentration of the compound was determined against melanocyte Mel-A cells.
Another test has as its system B16. As to the kind of experiment: Inhibitory concentration of the compound was determined against melanoma B16 cells. It counts as functional, cell-based. Particulars: Mus musculus. Summed up: (§1)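 MTT read-out on cultured cells (murine leukemia L1210, melanoma B16, normal melanocyte Mel-A), scoring growth inhibition as either a cytostatic or a cytotoxic effect.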

The next test has as its system L1210. As to the kind of experiment: Inhibitory concentration of the compound was determined against L1210 cells. Particulars: Mus musculus. It counts as functional, cell-based. Summed up: as §1
Test [1] relates to Proteasome. The test is described as follows: Inhibitory concentration against 20S proteasome chymotrypsin-like activity. It counts as subcellular.
The next test addresses Cathepsin B (Homo sapiens, UniProt P07858). As to the kind of experiment: (§2) Inhibitory concentration against Cathepsin B activity. It counts as functional.
Test [2] has as its target T1, Calpain-1 catalytic subunit (Homo sapiens, UniProt P07384).
T1 sequence (P07384 whole entry): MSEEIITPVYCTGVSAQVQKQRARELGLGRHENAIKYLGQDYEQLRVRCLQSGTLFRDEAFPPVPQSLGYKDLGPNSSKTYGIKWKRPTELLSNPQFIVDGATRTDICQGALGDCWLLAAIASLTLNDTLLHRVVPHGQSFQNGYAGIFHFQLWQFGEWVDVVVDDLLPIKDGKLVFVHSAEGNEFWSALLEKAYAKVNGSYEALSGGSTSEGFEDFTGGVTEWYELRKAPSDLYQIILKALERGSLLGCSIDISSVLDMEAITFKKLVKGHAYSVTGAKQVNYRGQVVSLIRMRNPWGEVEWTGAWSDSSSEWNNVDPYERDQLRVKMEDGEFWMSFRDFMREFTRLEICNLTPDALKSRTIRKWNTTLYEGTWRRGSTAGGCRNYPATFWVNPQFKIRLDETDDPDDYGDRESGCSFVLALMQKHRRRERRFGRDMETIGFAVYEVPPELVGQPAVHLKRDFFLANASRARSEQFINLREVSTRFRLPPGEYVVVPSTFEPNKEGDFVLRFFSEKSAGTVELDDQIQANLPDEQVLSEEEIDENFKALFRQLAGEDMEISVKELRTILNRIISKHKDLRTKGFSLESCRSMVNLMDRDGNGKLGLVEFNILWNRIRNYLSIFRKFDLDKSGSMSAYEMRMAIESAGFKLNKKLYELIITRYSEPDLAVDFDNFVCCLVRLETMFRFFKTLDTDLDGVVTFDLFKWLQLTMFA
The test is described as follows: Inhibitory concentration against Calpain I activity.

A short description of test [3]: as §2.
Test [4] in a line: Inhibitory concentration against peptidyl-glutamyl peptide hydrolase activity.
For test [5], the system named is Proteasome. The test is described as follows: Inhibitory effect on 20S proteasome chymotrypsin-like activity. It is filed as subcellular.

Regarding `CC(C)CN(NC(=O)OCc1ccccc1)C(=O)CN(Cc1ccccc1)/N=C/c1ccccc1B(O)O`, the IC50 in the test with Mel-A (Mus musculus) was 45.1 µM; in the test on B16, 65.5 µM; in the test with L1210 it was 27.9 µM; in the test with Proteasome [1] it was over 1000 µM.
For the compound `CC(C)CN(CC(=O)N(Cc1ccccc1)NC(=O)OCc1ccccc1)/N=C/c1ccccc1B(O)O`, the 50% inhibitory concentration (IC50) was 25.1 µM in the test on Mel-A (Mus musculus), 33.5 µM in the test with B16, 18.4 µM in the test with L1210 and over 1000 µM in the test on Proteasome [1].
With `CC(C)CN(NC(=O)CN(Cc1ccccc1)/N=C/c1cccc(B(O)O)c1)c1cnccn1`, the concentration for half-maximal inhibition (IC50) in the test with Mel-A (Mus musculus) was 16.3 µM; in the test on B16, over 80 µM; in the test on L1210, over 80 µM; in the test with Proteasome [1], 500 µM.
Take `CC(C)CN(CC(=O)N(Cc1ccccc1)NC(=O)OCc1ccccc1)/N=C/c1cccc(B(O)O)c1`: the IC50 in the test with Mel-A (Mus musculus) was 19.9 µM; with B16, 20.5 µM; in the test on L1210, 16.9 µM; in the test with Proteasome [1], over 1000 µM.
In the case of `CC(C)CN(CC(=O)N(CC(C)C)NC(=O)OCc1ccccc1)NC(=O)CBr`, the IC50 was 3.3 µM in the test with Mel-A (Mus musculus), 1.3 µM in the test with B16, 6.5 µM in the test with L1210 and over 1000 µM in the test with Proteasome [1].
On the same counts, the results for `CC(C)CN(CC(=O)N(Cc1cccnc1)NC(=O)OCc1ccccc1)/N=C/c1cccc(B(O)O)c1` are 40.3 µM, 21.1 µM, 41.6 µM and 350 µM.
As to `CC(C)CN(CC(=O)N(CC(C)C)NC(=O)OCc1ccccc1)NC(=O)CNNC(=O)CBr`, the IC50 is 2.3 µM in the test on Mel-A (Mus musculus), 2.5 µM in the test on B16, 7.6 µM with L1210 and over 1000 µM with Proteasome [1].
In the case of `CC(C)CN(NC(=O)OCc1ccccc1)C(=O)CN(Cc1ccccc1)/N=C/c1cccc(B(O)O)c1`, the half-inhibitory concentration (IC50) in the test with Mel-A (Mus musculus) is 18.4 µM; in the test with B16, 20.4 µM; against Cathepsin B, over 1000 µM; in the test on L1210, 16.2 µM; with Proteasome [1], 53 µM; in test [2], over 1000 µM.
Consider `CC(C)CN(NC(=O)CN(Cc1ccccc1)NC(=O)CBr)C(=O)OCc1ccccc1`, for which the results for the 50% inhibitory concentration (IC50) with B16, in the test on L1210 and with Proteasome [1] were 0.7 µM, 0.6 µM and over 1000 µM, respectively.
As for `CC(C)CN(NC(=O)OCc1ccccc1)C(=O)CN(Cc1cccnc1)/N=C/c1cccc(B(O)O)c1`, the IC50 with Mel-A (Mus musculus) was 60.9 µM; in the test on B16, 74.9 µM; in the test with L1210, 75 µM; with Proteasome [1], over 1000 µM.
On the same counts, the results for `CC(C)CN(CC(=O)NN(Cc1ccccc1)c1cnccn1)/N=C/c1cccc(B(O)O)c1` are 33.7 µM, over 80 µM, over 80 µM and over 1000 µM.
Turning to `CC(C)CN(NC(=O)OCc1ccccc1)C(=O)CN(Cc1ccccc1)NC(=O)CBr`, the IC50 in the test with Mel-A (Mus musculus) was 1.8 µM; with B16, 1.4 µM; in the test on L1210, 1.3 µM; with Proteasome [1], over 1000 µM.
For `CC(C)CN(NC(=O)OCc1ccccc1)C(=O)CN(Cc1ccccc1)/N=C/c1ccc(B(O)O)cc1`, the concentration for half-maximal inhibition (IC50) with Mel-A (Mus musculus) is 39.3 µM; in the test on B16, 32.6 µM; with L1210 it was 14.7 µM; with Proteasome [1], over 1000 µM.
Regarding `CC(C)CN(CC(=O)N(CC(C)C)NC(=O)OCc1ccccc1)/N=C/c1cccc(B(O)O)c1`, the concentration for half-maximal inhibition (IC50) in the test on B16 was determined as 53.9 µM; in the test on L1210, 21.2 µM; in the test on Proteasome [1], 91 µM.
As for `CC(C)CN(CC(=O)N(CC(C)C)NCC(=O)OCc1ccccc1)NC(=O)CBr`, the concentration for half-maximal inhibition (IC50) in the test with Mel-A (Mus musculus) is 4.5 µM; in the test with B16, 2.2 µM; in the test on L1210, 5 µM; in the test on Proteasome [1], over 1000 µM.
In the case of `CC(C)CN(NC(=O)OCc1ccccc1)C(=O)CN(Cc1ccccc1)NCc1cccc(Br)c1`, the concentration for half-maximal inhibition (IC50) with B16 was over 80 µM; with L1210, 30 µM; in the test on Proteasome [1], over 1000 µM.
In the case of `CC(C)CN(CC(=O)NN(Cc1ccccc1)c1cnccn1)NC(=O)CBr`, the IC50 was 14.8 µM in the test on Mel-A (Mus musculus), 11.4 µM with B16, 24.1 µM in the test on L1210 and over 1000 µM in the test on Proteasome [1].
Consider `CC(C)CN(CC(=O)N(CC(C)C)NC(=O)OCc1ccccc1)/N=C/c1ccccc1B(O)O`, for which the concentration for half-maximal inhibition (IC50) in the test on Mel-A (Mus musculus) is 17.3 µM; with B16 it was 26.3 µM; against Cathepsin B, over 1000 µM; with L1210 it was 16.2 µM; in the test on Proteasome [1] it was 50 µM; in [2], over 1000 µM.
In the case of `CCCC[C@@H](C=O)NC(=O)[C@H](CC(C)C)NC(=O)[C@H](CC(C)C)NC(C)=O` (Ac-Leu-Leu-[Nle]-aldehyde), the IC50 in [3] was 12 µM; in test [4], 45 µM; in the test with B16, 14.5 µM; in the test with L1210 it was 3 µM; in the test with Proteasome [5], 15 µM; in test [2], 1 µM.
